# Test system: Mycobacterium tuberculosis variant bovis BCG
# Assay: Antimycobacterial activity against Mycobacterium bovis BCG ATCC 35737 by resazurin dye based fluorimetric assay
# Format: functional, organism-based
# In short: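 Resazurin microtiter method as for the bacterial panel. Mycobacteria grown in 7H9 with 10% OADC and 0.5% glycerol; for BCG, 0.05% Tween 80 replaced the glycerol. Cultures were sonicated and needle-passed to single cells. Incubation at 37°C, or 32°C for M. marinum. Fluorescence read at ex 550/em 590 nm; mean of triplicates.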
row,Structure (SMILES),IC50 [µM]
1,O=C1C2=C(C(=O)c3c1cnc1cc(C(F)(F)F)ccc31)C1CCC2C1 (configuration not stated),15
2,O=C1C2=C(C(=O)c3c1cnc1ccccc31)C1CCC2C1 (configuration not stated),7.9
3,O=C1C2=C(C(=O)c3c1cnc1c(F)cccc31)C1CCC2C1 (configuration not stated),5.03
4,COc1c(N2C[C@@H]3CCCN[C@@H]3C2)c(F)cc2c(=O)c(C(=O)O)cn(C3CC3)c12 [MOXIFLOXACIN],0.03
5,O=C1C2=C(C(=O)c3c1cnc1ccc(C(F)(F)F)cc31)C1CCC2C1 (configuration not stated),12.5
6,O=C1C2=C(C(=O)c3c1cnc1cc(F)ccc31)C1CCC2C1 (configuration not stated),17.4
7,O=C1C2=C(C(=O)c3c1cnc1ccc(F)cc31)C1CCC2C1 (configuration not stated),10.3
